According to ChEMBL document CHEMBL3400034, “Design, synthesis and biological evaluation of di-substituted noscapine analogs as potent and microtubule-targeted anticancer agents” (Bioorg Med Chem Lett, 2015):
Activity calls are given as the source filed them. The rule behind the calls is not given here.

Assays:
MDA-MB-231 [1] = test: Induction of cell death in human MDA-MB-231 cells at 25 uM after 48 hrs by propidium iodide staining based FACS method; assay type: functional
Outline: (§1)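 MDA-MB-231 cells treated for 0–48 h, with samples at several time points. Concentration was 10 µM for some analogs and 25 µM for others. DNA stained with propidium iodide and analysed by flow cytometry. 2N DNA scored as G1, 4N as G2/M, below 2N as sub-G1 (apoptotic index).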

Tubulin (Bos taurus) [2] = molecular target: T1, Tubulin (Bos taurus) (UniProt Q6B856+Q862L2+Q862F3); test: Inhibition of bovine brain tubulin polymerization incubated for 10 to 30 mins by spectrophotometry based light scattering assay
Outline: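 Polymerisation of 12 µM tubulin followed by turbidity (light scattering) at 350 nm. Compound range 0–25 µM, over 30 min. Reported as relative absorbance.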

Tubulin = Tubulin (Bos taurus, UniProt Q6B856+Q862L2+Q862F3); test: (§2) Binding affinity to bovine brain tubulin assessed as reduction in tubulin intrinsic tryptophan fluorescence intensity incubated for 45 mins by spectrophotometry based fluorescence titration assay
Outline: (§3)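 Tubulin binding measured as quenching of intrinsic tryptophan fluorescence across increasing compound concentrations. KD derived from double reciprocal plots. Mean ± S.D. of three independent experiments, each performed in triplicate.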

Tubulin (Bos taurus) [3] = molecular target: T1, Tubulin (Bos taurus); test: as §2; outline: as §3
[4] = Cytotoxicity activity against human PC3 cells after 48 hrs by MTT assay; assay type: functional, cell-based; settings: PC-3, 48 h
Outline: (§4)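 Cells exposed for 48 h to increasing gradient concentrations. Proliferation read by MTT assay as percentage cell survival. IC50 is the drug concentration giving 50% inhibition of proliferation.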

MDA-MB-231 [5] = test: Induction of apoptosis in human MDA-MB-231 cells assessed as accumulation at subG1 phase at 25 uM after 12 to 48 hrs by propidium iodide staining based FACS method; assay type: functional, cell-based; outline: as §1
MDA-MB-231 [6] = test: Induction of apoptosis in human MDA-MB-231 cells assessed as increase in cleaved PARP protein level at 25 uM after 24 hrs by immunoblot method; assay type: functional, cell-based
Outline: (§5)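 Lysates from treated and control cells run on immunoblots. Probed for survivin and cleaved PARP, with β-actin as loading control.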

MDA-MB-231 [7] = test: Cytotoxicity activity against human MDA-MB-231 cells after 48 hrs by MTT assay; assay type: functional, cell-based; settings: MDA-MB-231, 48 h; outline: as §4
MDA-MB-231 [8] = test: Induction of apoptosis in human MDA-MB-231 cells assessed as increase in caspase-3/7 activity by measuring Z-DEVD-aminoluciferin cleavage at 25 uM after 24 hrs by luminescence plate reader based method; assay type: functional, cell-based
Outline: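 Lysates from treated and control cells assayed for caspase-3/7 activity. Read-out was luminescence from cleavage of Z-DEVD-aminoluciferin, expressed relative to control.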

MDA-MB-231 [9] = test: Induction of cell cycle arrest in human MDA-MB-231 cells assessed as accumulation at G2/M phase at 25 uM after 12 to 48 hrs by propidium iodide staining based FACS method; assay type: functional; outline: as §1
MDA-MB-231 [10] = test: Induction of apoptosis in human MDA-MB-231 cells assessed as reduction in survivin protein expression at 25 uM after 24 hrs by immunoblot method; assay type: functional, cell-based; outline: as §5
MDA-MB-231 [11] = test: Induction of cell cycle arrest in human MDA-MB-231 cells assessed as accumulation at G2/M phase at 10 uM after 12 to 48 hrs by propidium iodide staining based FACS method; assay type: functional
Outline: (§6)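 MDA-MB-231 cells treated for 0–48 h (compounds at 10 µM or 25 µM depending on analog); DNA stained with propidium iodide and cell cycle profiles read by flow cytometry; G2/M (4N DNA) and sub-G1 (apoptotic index) populations quantified at each time point.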

MDA-MB-231 [12] = test: Induction of apoptosis in human MDA-MB-231 cells assessed as increase in cleaved PARP protein level at 10 uM after 24 hrs by immunoblot method; assay type: functional, cell-based
Outline: (§7)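 Protein lysates from treated and control MDA-MB-231 cells analysed by immunoblot, probed for survivin and cleaved PARP, with β-actin as loading control.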

MDA-MB-231 [13] = test: Induction of apoptosis in human MDA-MB-231 cells assessed as increase in caspase-3/7 activity by measuring Z-DEVD-aminoluciferin cleavage at 10 uM after 24 hrs by luminescence plate reader based method; assay type: functional, cell-based
Outline: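 Lysates from treated and control MDA-MB-231 cells assayed for caspase-3/7 activity by luminescence from cleavage of Z-DEVD-aminoluciferin substrate; activity expressed relative to untreated control.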

MDA-MB-231 [14] = test: Induction of apoptosis in human MDA-MB-231 cells assessed as reduction in survivin protein expression at 10 uM after 24 hrs by immunoblot method; assay type: functional, cell-based; outline: as §7
MDA-MB-231 [15] = test: Induction of cell death in human MDA-MB-231 cells at 10 uM after 48 hrs by propidium iodide staining based FACS method; assay type: functional; outline: as §1
MDA-MB-231 [16] = test: Induction of apoptosis in human MDA-MB-231 cells assessed as accumulation at subG1 phase at 10 uM after 12 to 48 hrs by propidium iodide staining based FACS method; assay type: functional, cell-based; outline: as §6
Tubulin (Bos taurus) [17] = molecular target: T1, Tubulin (Bos taurus); test: Inhibition of bovine brain tubulin polymerization at 25 uM incubated for 10 to 30 mins by spectrophotometry based light scattering assay
Outline: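 Assembly of 12 µM tubulin followed by turbidity (light scattering) at 350 nm over 30 min with compound at 0–25 µM; relative absorbance compared with control.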

| SMILES | Activity (MDA-MB-231 [1]) | inhibition (Tubulin (Bos taurus) [2]) | Kd (Tubulin) | Activity (Tubulin (Bos taurus) [3]) | IC50 [4] | Activity (MDA-MB-231 [5]) | Activity (MDA-MB-231 [6]) | IC50 (MDA-MB-231 [7]) | Activity (MDA-MB-231 [8]) | Activity (MDA-MB-231 [9]) | Activity (MDA-MB-231 [10]) | Activity (MDA-MB-231 [11]) | Activity (MDA-MB-231 [12]) | Activity (MDA-MB-231 [13]) | Activity (MDA-MB-231 [14]) | Activity (MDA-MB-231 [15]) | Activity (MDA-MB-231 [16]) | inhibition (Tubulin (Bos taurus) [17]) |
| --- | --- | --- | --- | --- | --- | --- | --- | --- | --- | --- | --- | --- | --- | --- | --- | --- | --- | --- |
| COc1ccc2c(c1OC(=O)NCc1ccccc1)C(=O)O[C@@H]2[C@H]1c2c(c(Br)c3c(c2OC)OCO3)CCN1C | 80% | Dose-dependent effect | 21 µM | Dose-dependent effect | 49.4 µM | Active | Active | 20 µM | Active | 15% | Active | – | – | – | – | – | – | – |
| COc1ccc2c(c1OC(C)=O)C(=O)O[C@@H]2[C@H]1c2c(c(Br)c3c(c2OC)OCO3)CCN1C | – | Dose-dependent effect | 44 µM | Dose-dependent effect | 48.9 µM | – | – | 2.5 µM | – | – | – | 15% | Active | Active | inactive | 80% | Active | – |
| COc1ccc2c(c1O)C(=O)O[C@@H]2[C@H]1c2c(c(Br)c3c(c2OC)OCO3)CCN1C | – | Dose-dependent effect | 55 µM | Dose-dependent effect | 5.6 µM | – | – | 2.2 µM | – | – | – | 15% | Active | Active | inactive | – | Active | Active |
| CCNC(=O)Oc1c(OC)ccc2c1C(=O)O[C@@H]2[C@H]1c2c(c(Br)c3c(c2OC)OCO3)CCN1C | 80% | Dose-dependent effect | 26 µM | Dose-dependent effect | 22 µM | Active | Active | 3.9 µM | Active | 15% | Active | – | – | – | – | – | – | – |
